Bioassay records deposited in PubChem BioAssay by Broad Institute.
LANA-H2B inh – blocks KSHV LANA binding to histone H2A/H2B. cell-free LANA-H2A/H2B peptide, fluorescence polarization. inhibition, % (no concentration beside the values). hit rate 0.6% among 320,000; in the data active means inhibition mostly above about 10%, no sharp cut-off; inactive means mostly below about 6.7%
LANA DNA inh – inhibitors of KSHV LANA C-terminal domain DNA binding; MBP-C-LANA/FAM-LBS DNA binding, fluorescence polarization; inhibition, % at 9 µM; hit rate 0.078% among 340,000;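 active means highest replicate inhibition at or above 60% at 9 µM, even if other replicates fall short; inactive means all replicates below 60% inhibition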;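 further: 0% = neutral control wells and 100% = 4 µM acridine orange control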
Keap1-Nrf2 PPI – disrupts human Keap1 binding to Nrf2 peptide | inhibition, % at 9.4 µM | hit rate 0.15% among 340,000 | Q14145 | Keap1 Kelch-Nrf2 peptide fluorescence polarization, 1536-well; in the data active means inhibition above about 12%;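 further: human Keap1 Kelch domain with fluorescein labeled Nrf2 9mer peptide probe; 0% = neutral control wells and 100% = peptide positive control; higher means more block of Keap1 binding to Nrf2 peptide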
CAL PDZ FP-1 – blocks peptide binding to human CAL PDZ domain; inhibition, % at 20 µM; AID 504414; hit rate 0.02% among 330,000; Q9HD26; purified CAL PDZ, TMR-peptide fluorescence polarization, 1 h;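 active means highest replicate inhibition of at least 40%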;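 further: plate controls were DMSO neutral control wells for no effect and unlabeled competitor peptide control wells for full effect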
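Read-out basis: mP drop reported as inhibition | Assay system: Tagged CAL PDZ protein CerCALP, purified | Benchmarks: Unlabelled peptide for full inhibition, DMSO wells as neutral | Schedule: 1 h incubation at room temperature before polarization reading | Buffer or medium: Sodium phosphate/NaCl buffer pH 7.4 with TCEP, IgG, Thesit | Doses: Single point, 20 µM | Measured by: Fluorescence polarization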
CAL PDZ FP-2 – blocks peptide binding to the human CAL PDZ domain. Q9HD26. purified CAL PDZ, TMR-peptide fluorescence polarization, 1 h. inhibition, % at 24.9 µM. hit rate 0.92% among 300,000;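 active means mean inhibition of at least 30% with at least half of replicates also reaching 30%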;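 further: 0% = DMSO neutral control and 100% = excess unlabeled competitor peptide PRC23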
CaV13 FRET inh – Primary screen for inhibitors of IQ motif and Ca2+-dependent inactivation inhibitor domain binding in CACNA1D, Förster resonance energy transfer in living cells, …; inhibition, % at 12.3 µM; HEK cells, CFP/YFP FRET ICDI-IQ, plate reader, 10 min; percent FRET-ratio fall versus neutral wells; hit rate 0.098% among 340,000;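 active means mean replicate inhibition of at least 30% and at least 1% of replicates passing that level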;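 further: 0% = median of the neutral control wells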
The depositor's hits bear a star; ! = a repeat was not active. Rows were chosen to be rich in hits. Some 1.5% of all compounds tested hit in one or more screens of this group.

Cc1ccc(S(=O)(=O)N(C)[C@H]2C[C@H]3c4[nH]c5cccc(-c6ccccc6)c5c4CCN3C(=O)[C@H]2[C@H](C)O)cc1 was read as CaV13 FRET inh -3.5.
CCc1nc2c(OCCOc3ccc(F)cc3)cccn2c1N(C)C(=O)CC(C)C was read as CaV13 FRET inh -13.0.
For CC(C)(C)C(=O)Nc1ccnn1C1CCN(C(=O)c2ccc(Cl)cc2F)CC1 the results were LANA-H2B inh 25.7*, LANA DNA inh -1.6, Keap1-Nrf2 PPI 0.5, CAL PDZ FP-1 -0.2 and CAL PDZ FP-2 44.4*.
`O=C(N/N=C/c1ccco1)c1cc(=O)[nH]c2ccccc12` gave LANA-H2B inh 16.2*, LANA DNA inh 0.3, Keap1-Nrf2 PPI -0.8, CAL PDZ FP-1 0.5, CAL PDZ FP-2 8.1 and CaV13 FRET inh -6.4.
Screening COc1cccc(N2CCN(CC(=O)NCc3ccccc3)CC2)c1 returned LANA-H2B inh 1.4, LANA DNA inh 1.2, Keap1-Nrf2 PPI -2.2, CAL PDZ FP-1 0.0, CAL PDZ FP-2 50.4* and CaV13 FRET inh -6.0.
`O=c1oc2cc(O)ccc2cc1-c1nc2ccccc2o1` gave CaV13 FRET inh 38.0*.
`O=C(CCc1nc2ccccc2s1)OCc1ccccc1` gave LANA-H2B inh 1.3, LANA DNA inh 0.1, Keap1-Nrf2 PPI -7.9, CAL PDZ FP-1 -1.9, CAL PDZ FP-2 -3.2 and CaV13 FRET inh -16.7.
For CC[C@@]1(C(=O)OC)N[C@H](CN(C)C(=O)Nc2ccc(F)cc2)[C@@H]2C(=O)N(Cc3ccccc3)C(=O)[C@@H]21 the results were LANA DNA inh 1.7, Keap1-Nrf2 PPI -2.4, CAL PDZ FP-1 -1.6, CAL PDZ FP-2 0.8 and CaV13 FRET inh -8.8.
Screening Cc1nc(SCC(=O)O)c(C#N)c2c1CCCC2 returned LANA-H2B inh 0.4, LANA DNA inh 6.4, Keap1-Nrf2 PPI -0.1, CAL PDZ FP-1 -3.5, CAL PDZ FP-2 75.6* and CaV13 FRET inh -1.9.
`Cc1ccccc1-n1nc2c(c1NC(=O)c1cc3ccccc3oc1=O)CS(=O)C2` (centres undefined) gave LANA-H2B inh 2.9, LANA DNA inh -0.9, Keap1-Nrf2 PPI -1.4 and CAL PDZ FP-2 97.5*.
Screening COc1ccc(CNC(=O)c2ccc(-c3c(C)noc3C)c3ccoc23)cc1OC returned CaV13 FRET inh -3.6.
`CCCCNC(=O)c1ccc2c(=O)n(CCCOCC)c(=S)[nH]c2c1` gave LANA-H2B inh 2.6, LANA DNA inh -0.2, Keap1-Nrf2 PPI -3.1, CAL PDZ FP-1 -0.6, CAL PDZ FP-2 -2.9 and CaV13 FRET inh -4.9.
CSc1nsc(SCC(=O)NCc2ccccc2)n1 was read as LANA-H2B inh -4.6, LANA DNA inh 0.4, Keap1-Nrf2 PPI -1.6, CAL PDZ FP-1 -0.7, CAL PDZ FP-2 0.9 and CaV13 FRET inh -18.9.
Screening COc1ccc(S(=O)(=O)N2CCOC2CNC(=O)C(=O)NCc2ccccc2OC)cc1 (centres undefined) returned LANA-H2B inh 99.9*, LANA DNA inh -0.2, Keap1-Nrf2 PPI 1.2, CAL PDZ FP-1 -3.5, CAL PDZ FP-2 -4.5 and CaV13 FRET inh -6.2.
Screening O=C(NCc1cccnc1)/C(=C/c1ccc(-c2cccc(C(F)(F)F)c2)o1)NC(=O)c1ccccc1 returned LANA-H2B inh 2.7, LANA DNA inh -1.1, Keap1-Nrf2 PPI -2.6, CAL PDZ FP-1 32.0, CAL PDZ FP-2 42.0* and CaV13 FRET inh -5.8.
COc1cc(NC(=S)N2CCN(S(=O)(=O)c3ccc(F)cc3)CC2)cc(OC)c1 was read as LANA-H2B inh -1.1, LANA DNA inh -1.1, Keap1-Nrf2 PPI -6.3, CAL PDZ FP-1 -1.7, CAL PDZ FP-2 48.3* and CaV13 FRET inh -2.2.
`COc1ccc(C(=O)C2CCCN(C(=O)c3cc(C)nc(C)n3)C2)cc1OC` (centres undefined) gave LANA-H2B inh -3.2, LANA DNA inh -0.7, Keap1-Nrf2 PPI -3.9, CAL PDZ FP-1 -0.7 and CaV13 FRET inh 5.6.
Screening O=[N+]([O-])c1cccc(/C=N/NC2CCS(=O)(=O)C2)c1 (centres undefined) returned LANA-H2B inh 6.3, LANA DNA inh -0.2, Keap1-Nrf2 PPI -2.6, CAL PDZ FP-1 -0.3 and CaV13 FRET inh 3.3.
For O=C(NCCCN1CCOCC1)c1cc2c(s1)CCCC2 the results were LANA-H2B inh 0.4, LANA DNA inh 0.0, Keap1-Nrf2 PPI -4.6, CAL PDZ FP-1 -0.4 and CAL PDZ FP-2 -2.1.
Screening O=C(NCc1cccs1)c1ccncc1 returned LANA-H2B inh 8.7, LANA DNA inh 0.9, Keap1-Nrf2 PPI -2.5, CAL PDZ FP-1 -1.0, CAL PDZ FP-2 74.4* and CaV13 FRET inh -3.6.
Screening CC(NC(=O)COc1ccccc1)C(=O)N1CCN(c2ccc(F)cc2)CC1 (centres undefined) returned LANA-H2B inh 0.6, LANA DNA inh 0.5, Keap1-Nrf2 PPI 0.0, CAL PDZ FP-1 -0.1, CAL PDZ FP-2 72.7* and CaV13 FRET inh -5.5.
CC1CCCC(NC(=O)C2CCN(S(=O)(=O)N3CCOCC3)CC2)C1C (centres undefined) was read as LANA-H2B inh 5.7, LANA DNA inh -0.5, Keap1-Nrf2 PPI -0.1, CAL PDZ FP-1 0.1, CAL PDZ FP-2 1.1 and CaV13 FRET inh -4.0.
`COC(=O)c1cn(CC(=O)Nc2ccc(F)cc2)c2ccccc12` gave LANA-H2B inh 12.1*, LANA DNA inh 1.0, Keap1-Nrf2 PPI 2.0, CAL PDZ FP-1 -0.3, CAL PDZ FP-2 5.8 and CaV13 FRET inh -6.5.
Screening CCCN1C(=O)C(=O)c2cc(C)ccc21 returned LANA-H2B inh -1.8, LANA DNA inh 1.1, Keap1-Nrf2 PPI -10.7, CAL PDZ FP-1 0.2, CAL PDZ FP-2 -2.9 and CaV13 FRET inh -10.2.
Screening CCSc1nnc(NC(=O)CCNC(=O)c2ccccc2Cl)s1 returned LANA-H2B inh -0.3, LANA DNA inh -0.1, Keap1-Nrf2 PPI 3.9, CAL PDZ FP-1 -0.3, CAL PDZ FP-2 115.2* and CaV13 FRET inh -5.6.
For S=c1nc[nH]c2c1ncn2-c1ccccc1 the results were LANA DNA inh 0.5, Keap1-Nrf2 PPI -5.9, CAL PDZ FP-1 -1.0, CAL PDZ FP-2 48.1* and CaV13 FRET inh -4.5.
`COc1ccc(NC(=O)COC(=O)CCC(=O)c2cccs2)cc1OC` gave LANA-H2B inh 22.9*, LANA DNA inh -0.4, Keap1-Nrf2 PPI -6.0, CAL PDZ FP-1 0.0 and CaV13 FRET inh -5.3.
`COc1ccc(C2C(C(=O)c3ccco3)=C(O)C(=O)N2CC2CCCO2)cc1OC` (centres undefined) gave LANA-H2B inh 18.9*, LANA DNA inh -1.1, Keap1-Nrf2 PPI -3.7, CAL PDZ FP-1 0.0, CAL PDZ FP-2 52.0* and CaV13 FRET inh -2.3.
